Experimental data as given in ChEMBL document CHEMBL3997853, “2-Aminopyrimidine Derivatives as New Selective Fibroblast Growth Factor Receptor 4 (FGFR4) Inhibitors” (ACS Med Chem Lett, 2017).

Columns and labels:
[1] = biological target: Fibroblast growth factor receptor 3 (Homo sapiens, UniProt P22607); assay: Inhibition of His-tagged cytoplasmic recombinant human FGFR3 (399 to 806 residues) expressed in baculovirus expression system using Tyr 4 peptide as substrate incubated for 1 hr by FRET-based Z'-Lyte assay
Chain of Fibroblast growth factor receptor 3 (P22607 whole entry, the tested form may be a part): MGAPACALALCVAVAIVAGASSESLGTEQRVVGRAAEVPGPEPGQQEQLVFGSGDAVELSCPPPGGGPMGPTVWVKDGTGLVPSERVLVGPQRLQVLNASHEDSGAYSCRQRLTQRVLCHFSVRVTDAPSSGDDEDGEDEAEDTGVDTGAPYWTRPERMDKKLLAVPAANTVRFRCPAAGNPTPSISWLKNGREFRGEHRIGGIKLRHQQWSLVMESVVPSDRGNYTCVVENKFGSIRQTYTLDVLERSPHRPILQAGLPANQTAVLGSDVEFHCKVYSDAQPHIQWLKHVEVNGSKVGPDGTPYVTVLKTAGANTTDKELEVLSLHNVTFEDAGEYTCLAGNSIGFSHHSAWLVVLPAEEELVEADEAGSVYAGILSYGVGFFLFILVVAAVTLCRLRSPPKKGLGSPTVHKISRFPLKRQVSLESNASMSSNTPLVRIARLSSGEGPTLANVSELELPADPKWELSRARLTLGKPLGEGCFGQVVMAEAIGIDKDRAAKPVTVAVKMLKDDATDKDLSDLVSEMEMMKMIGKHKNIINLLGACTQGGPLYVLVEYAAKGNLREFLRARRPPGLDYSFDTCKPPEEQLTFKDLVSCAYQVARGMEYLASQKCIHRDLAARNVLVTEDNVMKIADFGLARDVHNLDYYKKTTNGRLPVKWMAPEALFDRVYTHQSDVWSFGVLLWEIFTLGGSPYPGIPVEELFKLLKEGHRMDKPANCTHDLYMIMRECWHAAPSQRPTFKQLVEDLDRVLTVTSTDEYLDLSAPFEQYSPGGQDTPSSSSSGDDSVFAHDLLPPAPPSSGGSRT

[2] = biological target: Fibroblast growth factor receptor 2 (Homo sapiens, UniProt P21802); assay: Inhibition of His-tagged cytoplasmic recombinant human FGFR2 (403 to 822 residues) expressed in baculovirus expression system using Tyr 4 peptide as substrate incubated for 1 hr by FRET-based Z'-Lyte assay
Chain of Fibroblast growth factor receptor 2 (P21802 whole entry, the tested form may be a part): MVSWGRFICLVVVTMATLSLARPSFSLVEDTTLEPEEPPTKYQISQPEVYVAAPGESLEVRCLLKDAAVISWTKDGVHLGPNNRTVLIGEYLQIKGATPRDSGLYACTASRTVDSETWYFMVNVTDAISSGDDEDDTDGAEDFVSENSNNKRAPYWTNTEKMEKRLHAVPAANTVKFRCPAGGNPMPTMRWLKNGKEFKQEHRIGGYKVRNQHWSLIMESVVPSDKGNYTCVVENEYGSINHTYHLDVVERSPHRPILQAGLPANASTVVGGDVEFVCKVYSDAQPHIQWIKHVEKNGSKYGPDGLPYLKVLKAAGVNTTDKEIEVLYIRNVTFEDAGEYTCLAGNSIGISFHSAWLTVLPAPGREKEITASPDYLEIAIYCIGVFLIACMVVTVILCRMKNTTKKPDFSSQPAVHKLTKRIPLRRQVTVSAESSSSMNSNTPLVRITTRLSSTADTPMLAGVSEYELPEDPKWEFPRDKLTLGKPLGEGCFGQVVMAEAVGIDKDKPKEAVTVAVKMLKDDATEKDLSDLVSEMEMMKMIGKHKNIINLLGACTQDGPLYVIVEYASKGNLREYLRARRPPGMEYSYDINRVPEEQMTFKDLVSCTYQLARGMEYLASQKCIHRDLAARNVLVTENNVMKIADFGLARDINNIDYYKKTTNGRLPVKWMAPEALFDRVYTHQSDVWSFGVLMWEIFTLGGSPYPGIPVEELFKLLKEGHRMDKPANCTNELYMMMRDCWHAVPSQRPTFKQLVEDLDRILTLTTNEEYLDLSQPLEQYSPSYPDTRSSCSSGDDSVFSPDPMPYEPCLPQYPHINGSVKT

[3] = biological target: T1, Fibroblast growth factor receptor 4 (Homo sapiens, UniProt P22455); assay: Inhibition of His-tagged cytoplasmic recombinant human FGFR4 ([…] residues) expressed in baculovirus expression system using Tyr 4 peptide as substrate incubated for 1 hr by FRET-based Z'-Lyte assay
Target sequence in this assay (P22455 whole entry, the tested form may be a part): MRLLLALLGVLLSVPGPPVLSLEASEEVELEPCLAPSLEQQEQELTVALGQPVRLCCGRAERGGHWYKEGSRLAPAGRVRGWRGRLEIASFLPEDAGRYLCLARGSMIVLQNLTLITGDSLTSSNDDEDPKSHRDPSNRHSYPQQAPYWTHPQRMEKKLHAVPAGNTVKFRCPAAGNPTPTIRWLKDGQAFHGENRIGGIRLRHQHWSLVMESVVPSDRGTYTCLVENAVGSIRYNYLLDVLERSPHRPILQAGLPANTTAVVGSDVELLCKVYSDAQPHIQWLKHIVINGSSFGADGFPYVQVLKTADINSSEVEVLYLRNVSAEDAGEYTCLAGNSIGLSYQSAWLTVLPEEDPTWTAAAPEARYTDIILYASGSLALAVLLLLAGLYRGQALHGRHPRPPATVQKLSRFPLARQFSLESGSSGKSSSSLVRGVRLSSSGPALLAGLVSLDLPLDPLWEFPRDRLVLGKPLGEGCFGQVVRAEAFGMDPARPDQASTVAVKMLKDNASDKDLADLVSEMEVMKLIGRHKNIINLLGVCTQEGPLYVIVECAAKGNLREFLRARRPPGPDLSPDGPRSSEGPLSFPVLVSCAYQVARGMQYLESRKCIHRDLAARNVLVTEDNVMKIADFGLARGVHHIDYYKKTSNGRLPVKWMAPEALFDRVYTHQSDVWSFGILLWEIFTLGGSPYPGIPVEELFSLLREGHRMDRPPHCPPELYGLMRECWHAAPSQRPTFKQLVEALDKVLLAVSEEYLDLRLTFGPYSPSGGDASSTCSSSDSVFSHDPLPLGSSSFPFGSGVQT

[4] = biological target: Fibroblast growth factor receptor 1 (Homo sapiens, UniProt P11362); assay: Inhibition of His-tagged cytoplasmic recombinant human FGFR1 (308 to 731 residues) expressed in baculovirus expression system using Tyr 4 peptide as substrate incubated for 1 hr by FRET-based Z'-Lyte assay
Chain of Fibroblast growth factor receptor 1 (P11362 whole entry, the tested form may be a part): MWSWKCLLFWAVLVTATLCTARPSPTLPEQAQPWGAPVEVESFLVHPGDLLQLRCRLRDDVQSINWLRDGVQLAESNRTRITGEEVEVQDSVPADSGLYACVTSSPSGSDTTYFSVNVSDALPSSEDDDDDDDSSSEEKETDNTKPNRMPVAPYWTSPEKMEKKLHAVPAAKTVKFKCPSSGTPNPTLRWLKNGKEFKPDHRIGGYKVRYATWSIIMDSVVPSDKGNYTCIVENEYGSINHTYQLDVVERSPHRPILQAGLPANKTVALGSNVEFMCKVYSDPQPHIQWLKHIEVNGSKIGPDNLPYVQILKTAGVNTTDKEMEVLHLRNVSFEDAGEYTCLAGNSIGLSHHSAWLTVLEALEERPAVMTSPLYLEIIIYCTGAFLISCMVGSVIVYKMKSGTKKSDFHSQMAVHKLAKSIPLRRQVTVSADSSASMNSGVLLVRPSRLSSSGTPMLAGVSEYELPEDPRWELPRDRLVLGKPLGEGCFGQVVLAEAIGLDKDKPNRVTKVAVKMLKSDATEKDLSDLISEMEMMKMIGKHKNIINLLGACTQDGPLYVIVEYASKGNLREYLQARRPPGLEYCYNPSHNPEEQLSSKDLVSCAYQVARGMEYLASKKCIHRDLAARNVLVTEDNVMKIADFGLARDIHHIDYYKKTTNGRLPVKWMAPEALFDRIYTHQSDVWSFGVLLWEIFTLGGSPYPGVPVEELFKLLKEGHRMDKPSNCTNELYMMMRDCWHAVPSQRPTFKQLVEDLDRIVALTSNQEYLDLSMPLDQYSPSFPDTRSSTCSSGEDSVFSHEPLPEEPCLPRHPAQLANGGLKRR

MDA-MB-453 [5] = assay: Antiproliferative activity against human MDA-MB-453 cells harboring FGFR4 Y367C mutant after 72 hrs by CCK8 assay; conditions: MDA-MB-453, 72 h
MCF7 = assay: Antiproliferative activity against human MCF7 cells expressing low levels of FGFR4 after 72 hrs by CCK8 assay; conditions: MCF7, 72 h
MDA-MB-231 = assay: Antiproliferative activity against human MDA-MB-231 cells expressing low levels of FGFR4 after 72 hrs by CCK8 assay; conditions: MDA-MB-231, 72 h
[6] = biological target: Calcium/calmodulin-dependent protein kinase type 1D (Homo sapiens) (UniProt Q8IU85); assay: Inhibition of human CAMK1D at 1 uM after 1 hr by KINOMEscan assay relative to control
Chain of Calcium/calmodulin-dependent protein kinase type 1D (Homo sapiens) (Q8IU85 whole entry, looked up): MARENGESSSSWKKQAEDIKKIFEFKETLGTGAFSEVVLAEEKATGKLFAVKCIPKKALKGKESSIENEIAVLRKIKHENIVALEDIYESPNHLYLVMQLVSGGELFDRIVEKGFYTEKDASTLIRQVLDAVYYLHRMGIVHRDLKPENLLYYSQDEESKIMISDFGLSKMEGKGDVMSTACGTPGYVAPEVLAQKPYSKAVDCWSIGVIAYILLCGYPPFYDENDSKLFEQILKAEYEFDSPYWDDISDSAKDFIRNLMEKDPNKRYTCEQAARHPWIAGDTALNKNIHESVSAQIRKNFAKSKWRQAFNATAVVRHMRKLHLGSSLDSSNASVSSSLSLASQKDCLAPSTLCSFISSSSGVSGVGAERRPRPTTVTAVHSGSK
In short: (§1)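 Kinome-wide competition binding screen across 468 kinases, with compound at 1.0 µM.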

MDA-MB-453 [7] = assay: Induction of apoptosis in human MDA-MB-453 cells after 48 hrs by annexin V/[…] staining-based flow cytometric method; assay type: functional, cell-based
[8] = biological target: SRSF protein kinase 3 (Homo sapiens) (UniProt Q9UPE1); assay: Inhibition of human SRSF protein kinase 3 at 1 uM after 1 hr by KINOMEscan assay relative to control; in short: as §1
Chain of SRSF protein kinase 3 (Homo sapiens) (Q9UPE1 whole entry): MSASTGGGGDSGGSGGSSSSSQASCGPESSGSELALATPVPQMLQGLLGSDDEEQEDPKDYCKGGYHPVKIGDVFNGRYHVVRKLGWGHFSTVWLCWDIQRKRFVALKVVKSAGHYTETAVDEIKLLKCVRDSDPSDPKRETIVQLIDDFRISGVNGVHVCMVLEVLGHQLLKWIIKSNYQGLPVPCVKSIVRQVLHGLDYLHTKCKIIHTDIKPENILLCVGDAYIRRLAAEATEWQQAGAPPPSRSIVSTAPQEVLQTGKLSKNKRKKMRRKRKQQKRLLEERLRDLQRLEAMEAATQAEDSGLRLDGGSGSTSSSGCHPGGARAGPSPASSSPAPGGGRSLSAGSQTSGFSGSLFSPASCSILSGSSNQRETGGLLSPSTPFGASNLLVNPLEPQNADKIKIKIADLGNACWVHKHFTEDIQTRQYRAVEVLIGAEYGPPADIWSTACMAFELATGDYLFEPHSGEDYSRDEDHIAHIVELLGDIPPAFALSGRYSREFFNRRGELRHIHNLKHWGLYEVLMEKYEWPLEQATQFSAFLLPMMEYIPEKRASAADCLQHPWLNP

MDA-MB-453 [9] = assay: Effect on total FRS2 levels in human MDA-MB-453 cells at 3 to 300 nM after 4 hrs by Western blot method; assay type: ADME, cell-based; conditions: mda-mb-453, 4 h, 0.3 µM
In short: (§2)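 MDA-MB-453 cells (FGFR4 Y367C) were treated with or without compound for 4 h at the indicated concentrations. Cells were then harvested, and total and phosphorylated FGFR4, FRS2, ERK1/2 and Akt were read by Western blot.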

MDA-MB-453 [10] = assay: Effect on total AKT levels in human MDA-MB-453 cells at 3 to 300 nM after 4 hrs by Western blot method; assay type: ADME, cell-based; conditions: mda-mb-453, 4 h, 0.3 µM; in short: as §2
[11] = biological target: G protein-coupled receptor kinase 4 (Homo sapiens) (UniProt P32298); assay: Inhibition of human GRK4 at 1 uM after 1 hr by KINOMEscan assay relative to control; in short: as §1
Chain of G protein-coupled receptor kinase 4 (Homo sapiens) (P32298 whole entry, looked up): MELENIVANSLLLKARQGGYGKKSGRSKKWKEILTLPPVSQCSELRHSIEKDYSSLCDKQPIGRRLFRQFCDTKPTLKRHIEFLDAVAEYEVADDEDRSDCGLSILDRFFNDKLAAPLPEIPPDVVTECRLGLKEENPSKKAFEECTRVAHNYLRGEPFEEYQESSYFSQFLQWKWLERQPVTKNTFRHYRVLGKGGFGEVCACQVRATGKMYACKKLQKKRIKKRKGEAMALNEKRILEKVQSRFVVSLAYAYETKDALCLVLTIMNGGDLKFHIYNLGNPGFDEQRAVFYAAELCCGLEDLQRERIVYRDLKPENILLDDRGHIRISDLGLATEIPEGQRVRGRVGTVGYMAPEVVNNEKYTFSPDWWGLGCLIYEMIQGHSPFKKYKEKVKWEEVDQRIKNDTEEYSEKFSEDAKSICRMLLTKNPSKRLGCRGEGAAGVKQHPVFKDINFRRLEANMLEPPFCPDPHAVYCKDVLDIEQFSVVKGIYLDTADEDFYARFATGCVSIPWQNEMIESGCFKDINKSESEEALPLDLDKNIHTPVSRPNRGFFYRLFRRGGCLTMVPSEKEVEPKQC

[12] = biological target: T1, Fibroblast growth factor receptor 4; assay: Binding affinity to ATP binding site of human FGFR4 after 1 hr by qPCR method
In short: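 The Kd for FGFR4 was measured in an active-site-dependent competition binding assay against the ATP-binding site.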
Target sequence in this assay (P22455 whole entry, the tested form may be a part): as the sequence (P22455 whole entry, the tested form may be a part) above

MDA-MB-453 [13] = assay: Effect on total ERK1/2 levels in human MDA-MB-453 cells at 3 to 300 nM after 4 hrs by Western blot method; assay type: ADME, cell-based; conditions: mda-mb-453, 4 h, 0.3 µM; in short: as §2
[14] = biological target: T1, Fibroblast growth factor receptor 4; conditions: 1 uM

| IC50 [1] | IC50 [2] | IC50 [4] | SMILES | further results |
| --- | --- | --- | --- | --- |
| > 10 µM | > 10 µM |  | C=CC(=O)Nc1cccc(C)c1Nc1ncc(NCc2c(Cl)c(OC)cc(OC)c2Cl)cn1 |  |
| > 10 µM | > 10 µM |  | C=CC(=O)Nc1cc(C)ccc1Nc1ncc(OCc2c(Cl)c(OC)cc(OC)c2Cl)cn1 |  |
| > 10 µM | > 10 µM |  | CCC(=O)Nc1cccc(Cl)c1Nc1ncc(OCc2c(Cl)c(OC)cc(OC)c2Cl)cn1 | IC50 [3]: > 10 µM |
| > 10 µM | > 10 µM |  | C=CC(=O)Nc1cccc(Cl)c1Nc1ncc(OCc2c(Cl)ccc(OC)c2Cl)cn1 |  |
| > 10 µM | > 10 µM | > 10 µM | C=CC(=O)Nc1cc(C(F)(F)F)cc(Cl)c1Nc1ncc(OCc2c(Cl)c(OC)cc(OC)c2Cl)cn1 |  |
| > 10 µM | > 10 µM | > 10 µM | C=CC(=O)Nc1cccc(Cl)c1Nc1ncc(OCc2cccc(OC)c2)cn1 |  |
| > 10 µM | > 10 µM |  | C=CC(=O)Nc1c(C)cccc1Nc1ncc(OCc2c(Cl)c(OC)cc(OC)c2Cl)cn1 | IC50 [3]: > 10 µM |
| > 10 µM | > 10 µM |  | C=CC(=O)Nc1cccc(Cl)c1Nc1ncc(OCc2c(Cl)c(OC)cc(OC)c2Cl)cn1 | IC50 (MDA-MB-453 [5]): 0.65 µM; IC50 (MCF7): > 10 µM; IC50 (MDA-MB-231): > 10 µM |
| > 10 µM | > 10 µM | > 10 µM | C=CC(=O)Nc1cccc(Cl)c1Nc1ncc(OCc2ccccc2Cl)cn1 |  |
| > 10 µM | > 10 µM |  | C=CC(=O)Nc1cccc(Cl)c1Nc1ncc(OCc2cccc(OC)c2Cl)cn1 |  |
| > 10 µM | > 10 µM |  | C=CC(=O)Nc1cc(Cl)cc(Cl)c1Nc1ncc(OCc2c(Cl)c(OC)cc(OC)c2Cl)cn1 | IC50 (MDA-MB-453 [5]): 0.87 µM; IC50 (MCF7): > 10 µM; IC50 (MDA-MB-231): > 10 µM |
| > 10 µM | > 10 µM |  | C=CC(=O)Nc1cccc(Cl)c1Nc1ncc(OCc2cc(OC)cc(OC)c2)cn1 |  |
| > 10 µM | > 10 µM |  | C=CC(=O)Nc1cccc(Cl)c1Nc1ncc(OCc2cc(OC)ccc2Cl)cn1 |  |
|  |  |  | C=CC(=O)Nc1cccc(C)c1Nc1ncc(OCc2c(Cl)c(OC)cc(OC)c2Cl)cn1 | IC50 (MDA-MB-453 [5]): 0.22 µM; IC50 (MCF7): > 10 µM; IC50 (MDA-MB-231): > 10 µM |
| > 10 µM | > 10 µM |  | C=CC(=O)Nc1ccc(C)cc1Nc1ncc(OCc2c(Cl)c(OC)cc(OC)c2Cl)cn1 |  |
| 1.2 µM | 0.312 µM |  | C=CC(=O)Nc1ccccc1Nc1ncc(OCc2c(Cl)c(OC)cc(OC)c2Cl)cn1 |  |
| > 10 µM | > 10 µM |  | C=CC(=O)Nc1cccc(CC)c1Nc1ncc(OCc2c(Cl)c(OC)cc(OC)c2Cl)cn1 |  |
| 4.3 µM | 0.397 µM |  | C=CC(=O)Nc1cccc(F)c1Nc1ncc(OCc2c(Cl)c(OC)cc(OC)c2Cl)cn1 |  |
| > 10 µM | > 10 µM | > 10 µM | C=CC(=O)Nc1cccc(Cl)c1Nc1ncc(OCc2c(Cl)cccc2Cl)cn1 |  |
| 0.244 µM |  | 0.24 µM | C=CC(=O)Nc1cccc(C)c1Nc1ncc2cc(-c3c(Cl)c(OC)cc(OC)c3Cl)ccc2n1 | IC50 (MDA-MB-453 [5]): 0.32 µM; IC50 (MCF7): 2.34 µM; IC50 (MDA-MB-231): 3.76 µM |
| > 10 µM | > 10 µM | > 10 µM | C=CC(=O)Nc1cccc(C(F)(F)F)c1Nc1ncc(OCc2c(Cl)c(OC)cc(OC)c2Cl)cn1 |  |
| > 10 µM | > 10 µM | > 10 µM | C=CC(=O)Nc1cccc(OC(C)C)c1Nc1ncc(OCc2c(Cl)c(OC)cc(OC)c2Cl)cn1 |  |
| > 10 µM | > 10 µM |  | C=CC(=O)Nc1cccc(Cl)c1Nc1ncc(OC(C)c2c(Cl)c(OC)cc(OC)c2Cl)cn1 (stereo not given) |  |
| > 10 µM | > 10 µM |  | C=CC(=O)Nc1cccc(OC)c1Nc1ncc(OCc2c(Cl)c(OC)cc(OC)c2Cl)cn1 | IC50 (MDA-MB-453 [5]): 0.21 µM; IC50 (MCF7): 1.18 µM; IC50 (MDA-MB-231): 2.14 µM |
| > 10 µM | > 10 µM | > 10 µM | C=CC(=O)Nc1cccc(OCC)c1Nc1ncc(OCc2c(Cl)c(OC)cc(OC)c2Cl)cn1 |  |
| > 10 µM | > 10 µM | > 10 µM | C=CC(=O)Nc1cc(F)cc(Cl)c1Nc1ncc(OCc2c(Cl)c(OC)cc(OC)c2Cl)cn1 | inhibition [6]: 94.7%; IC50 (MDA-MB-453 [5]): 0.38 µM; Activity (MDA-MB-453 [7]): Dose-dependent effect; inhibition [8]: 88%; Activity (MDA-MB-453 [9]): Non-Toxic; IC50 [3]: 0.0026 µM; Activity (MDA-MB-453 [10]): Non-Toxic; IC50 (MCF7): > 10 µM; inhibition [11]: 92.8%; IC50 (MDA-MB-231): > 10 µM; Kd [12]: 0.0033 µM; Activity (MDA-MB-453 [13]): Non-Toxic; inhibition [14]: 99.5% |
| > 10 µM | > 10 µM |  | C=CC(=O)Nc1cccc(Cl)c1Nc1ncc(OCc2cc(OC)cc(OC)c2Cl)cn1 |  |
